Experimental findings from ChEMBL document CHEMBL4732018, “Design, synthesis, and biological evaluation of pyrazole-linked aloe emodin derivatives as potential anticancer agents” (RSC Med Chem, 2021) are described below.

The test system of one experiment is MDA-MB-231. The experiment in a line: Anticancer activity against human MDA-MB-231 cells assessed as cell growth inhibition measured after 48 hrs by MTT assay. To be noted: MDA-MB-231, 48 h. The format is functional, cell-based. In short, it runs like this: (§1)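 MTT test on ATCC lines grown in RPMI with 10% FBS and antibiotic/antimycotic at 37 °C in 5% CO₂. Cells were seeded at 4 x 10^3/well and treated for 48 h at 2.5, 5, 10 and 20 µM, from DMSO stocks diluted in medium. MTT (10 mg/mL stock) was then added for 3 h and absorbance read at 540 nm. IC50 derived; three independent experiments.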
A general note: Formazan colour is commonly taken as a measure of viable cells.

A further experiment relates to MCF7. The experiment in a line: Anticancer activity against human MCF-7 cells assessed as cell growth inhibition measured after 48 hrs by MTT assay. The format is functional, cell-based. To be noted: MCF7, 48 h. In short, it runs like this: as §1
The subject of the next experiment is HepG2. The experiment in a line: Anticancer activity against human HepG2 cells assessed as cell growth inhibition measured after 48 hrs by MTT assay. The format is functional, cell-based. To be noted: HepG2, 48 h. In short, it runs like this: as §1
The next experiment relates to B16-F10. The experiment in a line: Anticancer activity against mouse B16-F10 cells assessed as cell growth inhibition measured after 48 hrs by MTT assay. The experiment is classed as functional, cell-based. To be noted: B16-F10, 48 h. In short, it runs like this:
as §1

The subject of the next experiment is HEK293. The experiment in a line: Cytotoxicity against human HEK293 cells assessed as cell growth inhibition measured after 48 hrs by MTT assay. The format is cell-based. To be noted: HEK293, 48 h. Summed up:
as §1

The structures appear in SMILES notation.

Broadly, the IC50 is the point on the concentration scale where inhibition reaches its midpoint. As for `O=C1c2cccc(O)c2C(=O)c2c(O)cc(CO)cc21` [ALOE-EMODIN], the IC50 is 12.2 µM with MDA-MB-231; 4.14 µM in the experiment on MCF7; 6130 nM in the experiment on HepG2; 3.12 µM with B16-F10; 1 µM in the experiment on HEK293.
As for `COC(=O)c1c(-c2cc(O)c3c(c2)C(=O)c2cccc(O)c2C3=O)nn(-c2ccc(OC(F)(F)F)cc2)c1C(=O)OC`, the IC50 in the experiment on MDA-MB-231 came out at 3.68 µM; in the experiment on MCF7 it was 1.16 µM; in the experiment on HepG2, 2290 nM; in the experiment with B16-F10, 6.09 µM; in the experiment with HEK293, 6.84 µM.
As for `CCOC(=O)c1c(-c2cc(O)c3c(c2)C(=O)c2cccc(O)c2C3=O)nn(-c2ccc(Cl)cc2)c1C(=O)OCC`, the IC50 with MDA-MB-231 amounted to 6.2 µM; in the experiment on MCF7, 3.96 µM; in the experiment on HepG2 it was 2160 nM; in the experiment on B16-F10, 3.9 µM; in the experiment on HEK293, 1.09 µM.
The corresponding values for `CCOC(=O)c1c(-c2cc(O)c3c(c2)C(=O)c2cccc(O)c2C3=O)nn(-c2ccc(C)c(C)c2)c1C(=O)OCC` are 0.9 µM, 1.04 µM, 1000 nM, 1.85 µM and 1.03 µM.
Taken in the same sequence, the figures for `CCOC(=O)c1c(-c2cc(O)c3c(c2)C(=O)c2cccc(O)c2C3=O)nn(-c2ccc(C(C)C)cc2)c1C(=O)OCC` were 4.46 µM, 0.87 µM, 3350 nM, 1.15 µM and 9.32 µM.
In the case of `O=Cc1cc(O)c2c(c1)C(=O)c1cccc(O)c1C2=O`, the IC50 in the experiment with MDA-MB-231 was found to be 4.99 µM; with MCF7 it was 2.68 µM; with HepG2 it was 3150 nM; in the experiment on B16-F10 it was 2.9 µM; with HEK293, 4.49 µM.
As to `COc1cccc2c1C(=O)c1c(O)c3c(c(O)c1C2=O)C[C@@](O)(C(=O)CO)C[C@@H]3O[C@H]1C[C@H](N)[C@H](O)[C@H](C)O1` [DOXORUBICIN], the half-inhibitory concentration (IC50) in the experiment with MDA-MB-231 worked out at 2.56 µM; in the experiment with HepG2, 2350 nM; in the experiment on B16-F10, 3.28 µM; with HEK293, 1.65 µM.
For the molecule `CCOC(=O)c1c(-c2cc(O)c3c(c2)C(=O)c2cccc(O)c2C3=O)nn(-c2ccc(C#N)cc2)c1C(=O)OCC`, the concentration for half-maximal inhibition (IC50) was 1.15 µM in the experiment on MDA-MB-231; 4.62 µM in the experiment with MCF7; 1340 nM in the experiment on HepG2; 3.46 µM in the experiment with B16-F10; 1.97 µM in the experiment with HEK293.
With `CCOC(=O)c1c(-c2cc(O)c3c(c2)C(=O)c2cccc(O)c2C3=O)nn(-c2ccccc2)c1C(=O)OCC`, the IC50 with MDA-MB-231 stood at 21.7 µM; in the experiment on MCF7, 3.18 µM; with HepG2, 12400 nM; in the experiment with B16-F10, 2.22 µM; in the experiment on HEK293 it was 4.56 µM.
On to `CCOC(=O)c1c(-c2cc(O)c3c(c2)C(=O)c2cccc(O)c2C3=O)nn(-c2cccc(F)c2)c1C(=O)OCC`, for which the IC50 is 1.85 µM in the experiment with MDA-MB-231; 7.26 µM in the experiment with MCF7; 2600 nM with HepG2; 5.4 µM in the experiment on B16-F10; 1.93 µM with HEK293.
For `COC(=O)c1c(-c2cc(O)c3c(c2)C(=O)c2cccc(O)c2C3=O)nn(-c2ccccc2)c1C(=O)OC`, the IC50 is 6.78 µM with MDA-MB-231; 9.96 µM in the experiment with MCF7; 3410 nM with HepG2; 5.61 µM in the experiment on B16-F10; 8.86 µM in the experiment with HEK293.
In the case of `CCOC(=O)c1c(-c2cc(O)c3c(c2)C(=O)c2cccc(O)c2C3=O)nn(-c2ccccc2C)c1C(=O)OCC`, the IC50 in the experiment with MDA-MB-231 amounted to 7.56 µM; in the experiment on MCF7, 1.13 µM; with HepG2, 1350 nM; in the experiment with B16-F10 it was 1.57 µM; in the experiment on HEK293, 2.47 µM.
Regarding `CCOC(=O)c1c(-c2cc(O)c3c(c2)C(=O)c2cccc(O)c2C3=O)nn(-c2ccc(OC)cc2)c1C(=O)OCC`, the IC50 is 4.7 µM in the experiment on MDA-MB-231; 3.86 µM in the experiment on MCF7; 5680 nM in the experiment on HepG2; 2.15 µM in the experiment with B16-F10; 10.1 µM in the experiment on HEK293.
Consider `CCOC(=O)c1c(-c2cc(O)c3c(c2)C(=O)c2cccc(O)c2C3=O)nn(-c2ccc(Br)cc2)c1C(=O)OCC`, for which the IC50 was found to be 2.16 µM with MDA-MB-231; 8.98 µM with MCF7; 1260 nM in the experiment on HepG2; 8.15 µM in the experiment with B16-F10; 9.07 µM in the experiment on HEK293.
In the case of `COC(=O)c1c(-c2cc(O)c3c(c2)C(=O)c2cccc(O)c2C3=O)nn(-c2ccccc2C)c1C(=O)OC`, the IC50 in the experiment on MDA-MB-231 came out at 1.49 µM; in the experiment with MCF7, 4.66 µM; with HepG2 it was 3460 nM; in the experiment on B16-F10, 3.34 µM; with HEK293 it was 5.01 µM.
For the molecule `CCOC(=O)c1c(-c2cc(O)c3c(c2)C(=O)c2cccc(O)c2C3=O)nn(-c2cccc(C)c2)c1C(=O)OCC`, the IC50 was 0.99 µM in the experiment with MDA-MB-231; 6.35 µM with MCF7; 1150 nM with HepG2; 3.46 µM in the experiment on B16-F10; 1.12 µM in the experiment with HEK293.
In the case of `CCOC(=O)c1c(-c2cc(O)c3c(c2)C(=O)c2cccc(O)c2C3=O)nn(-c2ccc(OC(F)(F)F)cc2)c1C(=O)OCC`, the IC50 turned out to be 3.96 µM with MDA-MB-231; 3.58 µM in the experiment on MCF7; 6230 nM with HepG2; 3.35 µM in the experiment on B16-F10; 9.76 µM in the experiment on HEK293.
